Holding throughout (assay type): functional
Common to all, as to set-up: scale not given: the % may be the effect or the level left

Test [1] deals with Plasmodium berghei. Put plainly: Antimalarial activity against Plasmodium berghei infected in CD1 mouse assessed as decrease in parasitemia at 20 mg/kg, po administered using Na2CO3 vehicle measured on day 4 relative to control. The essentials:
(§1)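 Peters' standard 4-day suppressive test in male CD-1 mice infected with Plasmodium berghei by intraperitoneal injection. Compound given orally at 20 mg/kg, with 5 mice per group. Read-out is % parasite clearance on day 4. Vehicles were SSV (often as suspensions), DET (fully dissolved) or sodium carbonate solution, as specified in each line.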

Test [2] has as its system Plasmodium berghei. Put plainly: Antimalarial activity against Plasmodium berghei infected in CD1 mouse assessed as decrease in parasitemia at 20 mg/kg, po administered using standard suspension vehicle measured on day 4 relative to control. The method in brief:
as §1

Test [3] relates to Plasmodium berghei. Put plainly: Antimalarial activity against Plasmodium berghei infected in CD1 mouse assessed as decrease in parasitemia at 20 mg/kg, po administered using 5% DMSO and 5% EtOH in tetraglycol vehicle measured on day 4 relative to control. The essentials: as §1

For `Cc1c(-c2ccc(Cc3ccc(OC(F)(F)F)cc3)cc2)nc2cc(Cl)ccc2c1OP(=O)(O)O`, the Activity with Plasmodium berghei [1] is 100%.
Still for that read-out and setting: for `Cc1c(-c2ccc(Cc3ccc(OC(F)(F)F)cc3)cc2)nc2cc(Cl)ccc2c1OC(=O)N1CCOCC1` the value was 100%.
`O=C1C(O)=C([C@H]2CC[C@H](c3ccc(Cl)cc3)CC2)C(=O)c2ccccc21` [ATOVAQUONE]: the Activity with Plasmodium berghei [2] and with Plasmodium berghei [3] was 100% throughout.
